Tests used:
HT-29 = assay: In vitro cytotoxicity against human colon carcinoma (HT-29) cell line; type: functional, cell-based
Summary of the method: (§1)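 MTT assay on log-phase cells kept at 37 °C, 5% CO2. Seeded at 2.5 × 10³ cells/well; compound added 24 h later as serial PBS dilutions of a 1 × 10⁻⁵ M DMSO stock. Exposure 72 h, then MTT (1 mg/mL in PBS) for 4 h, DMSO solubilization, absorbance at 570 nm. PBS negative control, doxorubicin positive control. At least three experiments; IC50 = concentration reducing growth to 50% of control.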

HeLa = assay: In vitro cytotoxicity against human cervical carcinoma (HeLa) cell line; type: functional, cell-based; summary of the method: as §1
PC-3 = assay: In vitro cytotoxicity against human prostate carcinoma (PC-3) cell line; type: functional, cell-based; summary of the method: as §1
Mus musculus = assay: In vivo antitumor activity in mice infected with HT-29 cells; type: functional
Summary of the method: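 HT-29 xenografts: 10⁶ cells/0.1 mL DMEM injected sc into the back of athymic nu/nu mice. At ~0.1 cm³ tumors, randomized to 4 control and 4 treated. Dosing 5 mg/kg ip in sterile 0.9% NaCl, daily for 4 days then 10 days off (14-day cycles), up to 60 days; controls given vehicle. Tumors measured 1–2×/week; V = (Dd²)/2.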

Structure (SMILES) | IC50 (HT-29) [nM] | IC50 (HeLa) [nM] | IC50 (PC-3) [nM] | Reduction (Mus musculus) [%]
O=C1c2cccc3c2c(cc2occc23)C(=O)N1CCNCCCNCCN1C(=O)c2cccc3c2c(cc2occc23)C1=O | 370 | 730 | > 100000 | 
CN(CCCN(C)CCN1C(=O)c2cccc3c2c(cc2sccc23)C1=O)CCN1C(=O)c2cccc3c2c(cc2sccc23)C1=O | 270 | 210 | 1420 | 
CN(CCCN(C)CCN1C(=O)c2cccc3c2c(cc2ccoc23)C1=O)CCN1C(=O)c2cccc3c2c(cc2ccoc23)C1=O | 710 | 2580 | 12600 | 
O=C1c2cccc3c2c(cc2ccoc23)C(=O)N1CCNCCCNCCN1C(=O)c2cccc3c2c(cc2ccoc23)C1=O | 6.8 | 44 | 500 | ~80
CN(C)CCN1C(=O)c2cccc3c2c(cc2ccoc23)C1=O | 2690 | 4300 | 5580 | 
O=C1c2cccc3c2c(cc2ccsc23)C(=O)N1CCNCCCNCCN1C(=O)c2cccc3c2c(cc2ccsc23)C1=O | 1940 | 1040 | 400 | 
CN(C)CCN1C(=O)c2cccc3c2c(cc2sccc23)C1=O | 1150 | 800 | 3500 | 
CN(C)CCN1C(=O)c2cccc3c2c(cc2occc23)C1=O | 550 | 140 | 164 | 
O=C1c2cccc3c2c(cc2sccc23)C(=O)N1CCNCCCNCCN1C(=O)c2cccc3c2c(cc2sccc23)C1=O | 47 | 160 | 930 | 
CN(CCCN(C)CCN1C(=O)c2cccc3c2c(cc2ccsc23)C1=O)CCN1C(=O)c2cccc3c2c(cc2ccsc23)C1=O | 390 | 570 | 2500 | 
CN(C)CCN1C(=O)c2cccc3c2c(cc2ccsc23)C1=O | 750 | 860 | 1190 | 
